Test [1] concerns the target T1, Protein kinase C delta type (Mus musculus, UniProt P28867). The test can be described thus: Tested for ability to displace […] phorbol 12,13- dibutyrate binding from recombinant murine Protein kinase C delta in presence of [Ca2+].
Test [2] concerns the target T1, Protein kinase C delta type. The test can be described thus: Tested for ability to displace […] phorbol 12,13- dibutyrate binding from recombinant C1b domain of murine Protein kinase C delta in presence of [Ca2+].
In test [3] the target is T2, Protein kinase C epsilon type (Homo sapiens, UniProt Q02156).
T2 sequence (Q02156 whole entry): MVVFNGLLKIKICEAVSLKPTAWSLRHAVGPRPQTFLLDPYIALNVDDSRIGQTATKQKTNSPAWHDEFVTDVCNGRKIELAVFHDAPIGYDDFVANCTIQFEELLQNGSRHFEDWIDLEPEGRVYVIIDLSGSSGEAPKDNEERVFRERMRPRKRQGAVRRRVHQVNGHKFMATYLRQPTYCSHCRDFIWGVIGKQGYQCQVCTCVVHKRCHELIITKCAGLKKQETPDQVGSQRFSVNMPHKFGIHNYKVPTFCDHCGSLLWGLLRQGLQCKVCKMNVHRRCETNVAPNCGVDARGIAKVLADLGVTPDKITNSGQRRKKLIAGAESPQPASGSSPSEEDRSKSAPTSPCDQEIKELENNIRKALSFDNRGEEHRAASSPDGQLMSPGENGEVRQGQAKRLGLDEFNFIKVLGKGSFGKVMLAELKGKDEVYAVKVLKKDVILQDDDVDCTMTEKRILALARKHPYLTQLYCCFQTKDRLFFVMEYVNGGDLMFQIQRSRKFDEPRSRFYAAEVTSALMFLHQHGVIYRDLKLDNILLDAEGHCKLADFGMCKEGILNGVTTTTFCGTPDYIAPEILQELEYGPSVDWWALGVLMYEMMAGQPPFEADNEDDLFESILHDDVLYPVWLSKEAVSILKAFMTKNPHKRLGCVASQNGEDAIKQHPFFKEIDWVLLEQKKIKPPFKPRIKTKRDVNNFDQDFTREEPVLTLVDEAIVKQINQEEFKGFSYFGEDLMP
The test can be described thus: Inhibition of human Protein kinase C epsilon. The method, boiled down: (§1)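 Ligand interaction with each PKC isozyme (α, δ, β1, γ or ε) was measured as competition by the nonradioactive ligand against [³H]PDBU binding to that isozyme, using an earlier published method. Affinities are expressed as Ki.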

Test [4] concerns the target T3, Protein kinase C gamma type (Homo sapiens, UniProt P05129). Description: Binding affinity for human Protein kinase C gamma with [Ca2+]. Summed up:
as §1

For test [5], the target named is T2, Protein kinase C epsilon type. Description: Binding affinity for human Protein kinase C epsilon. Summed up: as §1
For test [6], the target named is T4, Protein kinase C delta type (Homo sapiens, UniProt Q05655). The test can be described thus: Binding affinity for human Protein kinase C delta. The method, boiled down:
as §1

The target in test [7] is T5, Protein kinase C beta type (Homo sapiens, UniProt P05771). Description: Binding affinity for human PKC beta-1. Summed up:
as §1

Test [8] deals with T4, Protein kinase C delta type. The test can be described thus: Inhibition of human Protein kinase C delta. The method, boiled down: as §1
Test [9] deals with T3, Protein kinase C gamma type. Description: Inhibition of human Protein kinase C gamma with [Ca2+]. Summed up:
as §1

The target in test [10] is T5, Protein kinase C beta type. Description: Inhibition of human PKC beta-1. Summed up: as §1

Molecules are shown by their SMILES.

For orientation: Ki means the equilibrium dissociation constant of an inhibitor or competing ligand from its target. Broadly, the Kd is the constant that tells how readily two partners part at equilibrium. The low end stands for tighter binding, the high end for weaker binding.

T1 sequence (P28867 whole entry, the tested form may be a part): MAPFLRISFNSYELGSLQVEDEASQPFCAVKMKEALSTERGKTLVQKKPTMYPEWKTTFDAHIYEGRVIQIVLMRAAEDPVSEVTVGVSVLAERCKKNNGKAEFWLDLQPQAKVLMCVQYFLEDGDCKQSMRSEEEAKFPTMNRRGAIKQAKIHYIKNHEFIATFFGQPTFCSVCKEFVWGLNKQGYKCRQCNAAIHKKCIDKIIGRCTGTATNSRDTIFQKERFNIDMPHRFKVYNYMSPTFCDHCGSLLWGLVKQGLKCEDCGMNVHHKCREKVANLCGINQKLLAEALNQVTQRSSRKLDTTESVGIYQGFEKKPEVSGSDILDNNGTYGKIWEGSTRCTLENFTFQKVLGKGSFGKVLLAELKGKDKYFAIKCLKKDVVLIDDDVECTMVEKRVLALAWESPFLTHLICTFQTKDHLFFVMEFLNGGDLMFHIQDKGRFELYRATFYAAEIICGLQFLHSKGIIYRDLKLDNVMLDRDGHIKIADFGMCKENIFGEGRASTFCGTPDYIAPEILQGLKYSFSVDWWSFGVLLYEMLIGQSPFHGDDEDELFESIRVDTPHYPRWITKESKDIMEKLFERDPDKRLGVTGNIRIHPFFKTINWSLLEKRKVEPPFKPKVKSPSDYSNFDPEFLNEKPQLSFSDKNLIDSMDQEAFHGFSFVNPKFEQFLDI
T4 sequence (Q05655 whole entry): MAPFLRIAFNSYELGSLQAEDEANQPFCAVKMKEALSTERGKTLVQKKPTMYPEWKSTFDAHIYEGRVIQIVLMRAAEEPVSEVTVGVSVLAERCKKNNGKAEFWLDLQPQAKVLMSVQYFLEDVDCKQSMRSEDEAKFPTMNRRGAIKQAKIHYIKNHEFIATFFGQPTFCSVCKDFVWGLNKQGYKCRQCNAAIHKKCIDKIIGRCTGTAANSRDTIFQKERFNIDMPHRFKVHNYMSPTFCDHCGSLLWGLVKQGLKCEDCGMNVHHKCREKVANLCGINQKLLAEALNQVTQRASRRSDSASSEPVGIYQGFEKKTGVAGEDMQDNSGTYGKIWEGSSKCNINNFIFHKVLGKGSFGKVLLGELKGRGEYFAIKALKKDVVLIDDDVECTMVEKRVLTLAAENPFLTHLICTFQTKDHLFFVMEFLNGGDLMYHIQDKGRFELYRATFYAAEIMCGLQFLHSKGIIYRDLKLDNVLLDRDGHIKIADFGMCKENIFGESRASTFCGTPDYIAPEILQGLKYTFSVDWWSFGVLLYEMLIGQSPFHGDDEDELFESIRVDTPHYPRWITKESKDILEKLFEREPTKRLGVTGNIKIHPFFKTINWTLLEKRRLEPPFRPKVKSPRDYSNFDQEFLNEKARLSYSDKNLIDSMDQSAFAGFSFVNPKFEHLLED
T5 sequence (P05771 whole entry): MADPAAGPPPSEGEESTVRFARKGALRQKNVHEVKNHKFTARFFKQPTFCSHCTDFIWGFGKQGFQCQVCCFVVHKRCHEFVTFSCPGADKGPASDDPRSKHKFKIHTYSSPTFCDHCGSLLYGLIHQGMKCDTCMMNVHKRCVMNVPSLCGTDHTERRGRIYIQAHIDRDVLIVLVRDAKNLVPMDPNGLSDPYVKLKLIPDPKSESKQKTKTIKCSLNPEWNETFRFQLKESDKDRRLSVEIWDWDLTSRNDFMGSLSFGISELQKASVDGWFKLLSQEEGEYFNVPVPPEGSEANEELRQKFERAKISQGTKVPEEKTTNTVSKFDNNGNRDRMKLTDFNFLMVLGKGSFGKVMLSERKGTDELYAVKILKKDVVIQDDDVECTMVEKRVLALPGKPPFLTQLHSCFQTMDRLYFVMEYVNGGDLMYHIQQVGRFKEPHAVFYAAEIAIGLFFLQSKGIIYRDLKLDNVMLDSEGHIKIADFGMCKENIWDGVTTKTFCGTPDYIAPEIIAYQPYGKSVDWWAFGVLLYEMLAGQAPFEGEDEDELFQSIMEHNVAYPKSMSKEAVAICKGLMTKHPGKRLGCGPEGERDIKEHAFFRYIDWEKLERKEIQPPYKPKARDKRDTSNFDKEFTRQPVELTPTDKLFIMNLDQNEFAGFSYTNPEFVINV

As for `CC(C)[C@H]1C(=O)N[C@H](CO)Cc2cc(NC(=O)CCCCCCCCC(=O)Nc3ccc4c(c3)N(C)[C@@H](C(C)C)C(=O)N[C@H](CO)C4)ccc2N1C`, the results for the Ki in [1] and in test [2] were 5.75 nM and 1.27 nM, respectively.

Take `CC(C)[C@H]1C(=O)N[C@H](CO)Cc2cc(NC(=O)CCCCCCCCCCCCCCCCCCCCC(=O)Nc3ccc4c(c3)N(C)[C@@H](C(C)C)C(=O)N[C@H](CO)C4)ccc2N1C`: the Ki is 0.38 nM in test [1] and 0.11 nM in [2].

On to `CC(C)[C@H]1C(=O)N[C@H](CO)Cc2cc(NC(=O)CCCCCCCCCCC(=O)Nc3ccc4c(c3)N(C)[C@@H](C(C)C)C(=O)N[C@H](CO)C4)ccc2N1C`, for which the inhibition constant Ki in test [1] was 1.31 nM; in [2], 0.48 nM.

With `CC(C)[C@H]1C(=O)N[C@H](CO)C1c1ccc(OC(=O)CCCCCCCCCCC(=O)Oc2ccc([C@H]3[C@@H](C(C)C)C(=O)N[C@@H]3CO)c3ccccc23)c2ccccc12` (stereo not given in full), in [1], the Ki stood at 44.8 nM.

For the molecule `CC(C)[C@H]1C(=O)N[C@H](CO)Cc2cc(NC(=O)CCCCCCC(=O)Nc3ccc4c(c3)N(C)[C@@H](C(C)C)C(=O)N[C@H](CO)C4)ccc2N1C`, the values for the Ki in test [1] and in test [2] were 170 nM and 30.6 nM, respectively.

As to `CC(C)[C@H]1C(=O)N[C@H](CO)Cc2cc(NC(=O)CCCCCCCCC(=O)Nc3ccc(O)c4ccccc34)ccc2N1C`, the Ki in [1] worked out at 21.6 nM; in test [2], 4.4 nM.

For the molecule `CC(C)[C@H]1C(=O)N[C@H](CO)Cc2cc(NC(=O)CCCCCCCCCCCCCCC(=O)Nc3ccc4c(c3)N(C)[C@@H](C(C)C)C(=O)N[C@H](CO)C4)ccc2N1C`, the figures for the Ki in test [1] and in test [2] were 0.36 nM and 0.14 nM, respectively.

`CC(C)[C@H]1C(=O)N[C@H](CO)Cc2cc(NC(=O)CCCCC(=O)Nc3ccc4c(c3)N(C)[C@@H](C(C)C)C(=O)N[C@H](CO)C4)ccc2N1C`: the Ki in test [1] is 67.8 nM; in test [2], 16.8 nM.

In the case of `CC(C)[C@H]1C(=O)N[C@H](CO)Cc2cc(NC(=O)CCCCCCCCCCCCC(=O)Nc3ccc4c(c3)N(C)[C@@H](C(C)C)C(=O)N[C@H](CO)C4)ccc2N1C`, the inhibition constant (Ki) in test [3] was 0.55 nM; in test [1] it was 0.78 nM; in test [8], 2.12 nM; in test [2], 0.33 nM; in test [9], 1.5 nM; in test [10], 1.42 nM. The Kd in test [4] is 0.16 nM; in test [5] it was 0.37 nM; in test [6], 1 nM; in [7], 0.19 nM.

The values above are taken from ChEMBL document CHEMBL1145095, “New bivalent PKC ligands linked by a carbon spacer: enhancement in binding affinity” (J Med Chem, 2003).
